Reference: ChEMBL document CHEMBL1154745, “Synthesis and biological evaluation of N-aryl-1,4-dihydropyridines as novel antidyslipidemic and antioxidant agents” (2010)

Key:
[1] = Antioxidant activity assessed as superoxide radical scavenging activity at 100 ug/ml; format: functional
Outline: (§1)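 Superoxide was generated enzymatically by xanthine with xanthine oxidase (0.04 U) and nitroblue tetrazolium in 100 mM phosphate buffer, pH 8.2, with or without test agent. Mixtures were incubated at 37 °C for 30 min and stopped with glacial acetic acid. Formazan formation was measured spectrophotometrically.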

[2] = Antioxidant activity assessed as superoxide radical scavenging activity at 200 ug/ml; format: functional; outline: as §1
Rattus norvegicus [3] = assay: Antidyslipidemic activity against triton-induced hyperlipidemia in Charles Foster rat assessed as reduction in plasma phospholipid level at 100 mg/kg, po after 18 hrs relative to control; format: functional; design: scale not given: the % may be the effect or the level left
Outline: (§2)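 Adult male Charles Foster rats (200–225 g) were given Triton WR-1339 400 mg/kg i.p. Test agent was suspended in 0.2% w/v gum acacia in water and dosed orally at the same time. There were five rats per group, and controls received vehicle. At 18 h, retro-orbital blood was taken into EDTA and centrifuged at 2500g, 4 °C, 10 min. Plasma was diluted 1:3 in saline, and lipids were measured by standard enzymatic kits.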

Rattus norvegicus [4] = assay: Antidyslipidemic activity against triton-induced hyperlipidemia in Charles Foster rat assessed as reduction in plasma triglyceride level at 100 mg/kg, po after 18 hrs relative to control; format: functional; design: scale not given: the % may be the effect or the level left; outline: as §2
Rattus norvegicus [5] = assay: Antidyslipidemic activity against triton-induced inhibition of post heparin lipolytic activity in Charles Foster rat at 100 mg/kg, po after 18 hrs; format: functional; design: scale not given: the % may be the effect or the level left
Outline: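 Triton WR-1339 hyperlipidemia model in male Charles Foster rats (200–225 g): 400 mg/kg i.p. triton plus oral test agent in gum acacia suspension, with five rats per group. After 18 h, post-heparin lipolytic activity was determined by the Wing and Robinson method on plasma, using spectrophotometry and an auto-analyzer.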

[6] = Antioxidant activity assessed as inhibition of microsomal lipid peroxidation at 100 ug/mL; format: functional; design: scale not given: the % may be the effect or the level left
Outline: (§3)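 Inhibition of lipid peroxidation in microsomal fractions, sonicated in phosphate buffer, was read out as nmol MDA formed/h/mg protein.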

[7] = Antioxidant activity assessed as inhibition of microsomal lipid peroxidation at 200 ug/mL; format: functional; design: scale not given: the % may be the effect or the level left; outline: as §3
[8] = Antioxidant activity assessed as hydroxyl radical scavenging activity at 100 ug/ml; format: functional
[9] = Antioxidant activity assessed as hydroxyl radical scavenging activity at 200 ug/ml; format: functional
Rattus norvegicus [10] = assay: Antidyslipidemic activity against triton-induced hyperlipidemia in Charles Foster rat assessed as reduction in total cholesterol level at 100 mg/kg, po after 18 hrs relative to control

Row | SMILES | Activity [1] [%] | Activity [2] [%] | Activity (Rattus norvegicus [3]) [%] | Activity (Rattus norvegicus [4]) [%] | Activity (Rattus norvegicus [5]) [%] | Activity [6] [%] | Activity [7] [%] | Activity [8] [%] | Activity [9] [%] | total cholesterol lowering (Rattus norvegicus [10]) [%]
1 | Oc1ncnc2[nH]ncc12 | -66.4 | -77.5 |  |  |  |  |  |  |  | 
2 | CC1=C(C(=O)OC(C)(C)C)C(c2ccccc2)C=CN1c1ccc(Cl)cc1 (stereo not drawn) | -24.5 | -48 | 13.5 | 11.5 | 8.9 | -18.5 | -26.6 | -19.2 | -34.6 | 15.5
3 | COC(=O)C1=C(C)N(c2ccc(OC)cc2)C=C(C)C1c1ccccc1 (stereo not drawn) | -19.8 | -34.7 | 15.3 | 20.7 | 14.7 | -14.7 | -28.9 | -13.9 | -22.6 | 15
4 | CC1=C(C(=O)OC(C)(C)C)C(c2ccccc2)C=CN1c1ccccc1 (stereo not drawn) | -30.7 | -52.9 | 12.8 | 11 | 8.4 | -35.7 | -42.1 | -23.1 | -37.1 | 11.5
5 | Cc1c(C)c2c(c(C)c1O)CC[C@@](C)(CCC[C@H](C)CCC[C@H](C)CCCC(C)C)O2 |  |  |  |  |  | -43.9 | -52.1 |  |  | 
6 | Cc1ccc(C)c(OCCCC(C)(C)C(=O)O)c1 [GEMFIBROZIL] |  |  | 39.1 | 36.1 | 34.2 |  |  |  |  | 37.1
7 | COC(=O)C1=C(C)N(c2cccc(Cl)c2)C=C(C)C1c1ccccc1 (stereo not drawn) | -21.3 | -35.3 | 13.4 | 8.9 | 13.9 | -16.2 | -22.8 | -12 | -23 | 12.2
8 | CCOC(=O)C1=C(C)N(c2ccc(F)cc2)C=CC1c1ccccc1 (stereo not drawn) | -25.7 | -42.5 | 15.3 | 13.6 | 8.1 | -28.5 | -35.8 | -10.9 | -25.5 | 17
9 | CCOC(=O)C1=C(C)N(c2ccccc2)C=CC1c1ccccc1[N+](=O)[O-] (stereo not drawn) | -20.6 | -33.6 | 5.7 | 10.5 | 12.3 | -19.2 | -25.1 | -11.5 | -26.9 | 14
